From PubChem
MrgX1 allo act = positive allosteric modulators of MrgX1, primary screen, HEK293 cells, Fluo-4 calcium flux; FDSS; stronger effect = higher value; B-score at 10 µM; 310,000 tested, 0.63% active;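 active = plate-corrected calcium response at least 3 library SD above typical, normal starting fluorescence, not activating the receptor alone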;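 also: compound read alongside a low EC10 to EC30 dose of BAM8-22 agonist; peak minus trough fluorescence over baseline measured at the second addition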
Target sequence (Q96LB2 whole entry, looked up): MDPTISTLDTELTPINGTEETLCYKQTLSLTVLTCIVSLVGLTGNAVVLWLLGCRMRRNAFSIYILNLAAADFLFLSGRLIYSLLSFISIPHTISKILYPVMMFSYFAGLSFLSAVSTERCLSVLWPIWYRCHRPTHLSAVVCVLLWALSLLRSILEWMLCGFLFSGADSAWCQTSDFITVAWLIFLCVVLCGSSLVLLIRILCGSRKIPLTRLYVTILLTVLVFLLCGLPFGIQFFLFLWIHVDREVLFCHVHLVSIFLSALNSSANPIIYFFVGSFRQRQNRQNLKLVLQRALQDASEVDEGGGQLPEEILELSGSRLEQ
MrgX1 ag = agonists of human MrgX1 receptor, primary screen, HEK293 cells, Fluo-4 calcium flux | Mas-related G-protein coupled receptor member X1 (Homo sapiens), Q96LB2 | Fluo-4 calcium fluorescence, agonist mode; stronger effect = higher value | B-score at 10 µM | 310,000 tested, 0.44% active | AID 588627, 2011;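 active = calcium response B-score plate-corrected fluorescence ratio at least 3 library SD, with starting fluorescence B-score inside 5 SD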
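Test system: Stable human MrgX1 HEK293 cell line | Schedule: Overnight plating before 1 h dye loading | Read-out basis: Baseline-normalised fluorescence change ratio, B-scored | Detection: Kinetic calcium dye fluorescence, Fluo-4 NW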
RGS4 inh = RGS4 inhibitors, primary screen, cell-based, HEK293 M3R inducible RGS4, calcium flux; 310,000 tested, 0.45% active; B-score at 10 µM; Regulator of G-protein signaling 4 (Homo sapiens), P49798; AID 463165, 2010; Fluo-4 calcium flux; stronger effect = higher value; triggered by carbachol at its EC20;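 active = B-score, a plate-corrected calcium signal, over three deviations above library mean, with baseline fluorescence within five deviations of library mean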;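 also: RGS4 expression induced by doxycycline in cells with stable M3 receptor; B-score is computed from the integrated fluorescence ratio over baseline after carbachol; higher B-score means a larger calcium signal and so more RGS4 inhibition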
Target sequence (P49798 whole entry, looked up): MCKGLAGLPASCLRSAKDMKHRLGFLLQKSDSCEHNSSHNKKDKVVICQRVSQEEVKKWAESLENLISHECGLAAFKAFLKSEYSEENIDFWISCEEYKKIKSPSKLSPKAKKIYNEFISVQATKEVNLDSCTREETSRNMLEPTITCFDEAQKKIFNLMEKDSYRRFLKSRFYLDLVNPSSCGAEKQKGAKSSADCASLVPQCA
RGS4 act = RGS4 potentiators or activators, primary screen, cell-based, HEK293 M3R inducible RGS4, calcium flux; B-score at 10 µM; carbachol calcium flux Fluo4; stronger effect = lower value; 310,000 tested, 0.92% active;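 active = B-score of the integrated calcium signal more than 4 SD below the library mean, with starting fluorescence not abnormally high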;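 also: negative B-score means reduced calcium response which marks RGS4 activation or potentiation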
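Assay system: Inducible-RGS4 HEK293 cells carrying M3 receptor | Schedule: Compound preincubation 20 min at room temperature before agonist | Signal: Kinetic calcium fluorescence imaging with Fluo4-AM dye, 2 µM | Read-out basis: B score from integrated fluorescence ratio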
MrgX1 antag = antagonists of human MrgX1 receptor, primary screen, HEK293 cells, Fluo-4 calcium flux. BAM8-22 antagonism; stronger effect = lower value. 310,000 tested, 1.3% active. AID 588676, 2011. B-score at 10 µM. Mas-related G-protein coupled receptor member X1 (Homo sapiens), Q96LB2;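 active = calcium-response B-score plate-corrected more than 3 library SD below zero, starting fluorescence within 5 deviations, no agonist response on first addition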;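 also: peak minus trough fluorescence over baseline after final BAM8-22 challenge near maximal dose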
RGS4 activ val = reduced carbachol calcium response, RGS4-induced M3R cells, confirmation, RGS4 activator project, cell-based, HEK293 M3R/RGS4 inducible, calcium flux, duplicate. shares compounds with RGS4 act. carbachol calcium flux Fluo4. inhibition, % at 10 µM. 1,100 tested, 89% active. AID 602282, 2012;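 active = inhibition above 3 SD of the buffer control wells, cut at about 41% in these data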;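 also: signal is the integrated peak-minus-minimum Fluo4 fluorescence over baseline ratio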
M3R Ca counter = RGS4 activator counter-screen hit in non-induced cells; shares compounds with RGS4 act; HEK293 M3R non-induced RGS4, Fluo4 calcium flux; after carbachol challenge at its EC90; inhibition, % at 10 µM; 1,100 tested, 82% active; AID 602283;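 active = inhibition exceeding 3 SD of buffer-only control wells, cut at about 26% in these data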;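 also: percent drop in integrated peak-minus-baseline over baseline Fluo4 ratio after carbachol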
Active calls of the source: *; i = inactive; . = not tested or not shown. This is a sample that favours compounds with a hit; in the whole collection about 3.5% have one here.

SMILES | MrgX1 allo act | MrgX1 ag | RGS4 inh | RGS4 act | MrgX1 antag | RGS4 activ val | M3R Ca counter
Brc1cccc(-c2cnc3n2CCCCC3)c1 | i | i | i | -7.9* | i | 84* | 56*
CN(CCOc1ccc(Cl)cc1)C(=O)c1cc(-c2ccco2)nc2ccccc12 | i | i | i | -8.5* | i | 91* | 66*
OC(C#CCN1CCCC1)(c1ccccc1)c1ccccc1 | i | i | i | -7.6* | i | 94* | 91*
C=CCNc1nc(N2CCCCC2)c(C#N)c2c1CN(Cc1ccccc1)CC2 | i | i | i | -8.9* | i | 94* | 81*
Cc1nonc1NC(=O)CSc1nc(C23CC4CC(CC(C4)C2)C3)nc2ccccc12 | i | i | i | i | i | . | .
COc1ccc(OCC(=O)Nc2ccc(C(=O)Nc3ccccc3C(=O)O)cc2)cc1 | i | i | i | i | i | . | .
C=C(C)C(=O)Nc1cccnc1Oc1ccc(F)cc1F | i | i | i | i | i | . | .
COc1[nH]c(/N=C/c2ccccc2)c(C#N)c1C#N | i | i | i | -8.4* | i | 0 | 0
CC(NC(=O)C(=O)NCCc1c[nH]c2ccccc12)c1ccccc1 (stereo not drawn) | i | i | i | i | i | . | .
CC1CCC(N2CCNCC2)CC1 (stereo not drawn) | i | i | i | i | i | . | .
CN(C)CC(=O)N1c2ccccc2Sc2ccc(Cl)cc21 | i | i | i | -8* | i | 91* | 69*
CCC(C)NCCOc1ccc(C(C)(C)c2ccccc2)cc1 (stereo not drawn) | i | i | i | -7.8* | i | 79* | 34*
CC1CCCN(CCCOc2ccccc2-c2ccccc2)C1 (stereo not drawn) | . | . | i | i | . | . | .
Cc1ccc2c(C)c(C(=O)NCc3ccc(S(N)(=O)=O)cc3)oc2c1 | i | i | i | i | i | . | .
CCN1CCN(C(=O)/C(C#N)=C/c2ccc(OC(F)F)cc2)CC1 | i | i | i | i | i | . | .
O=C(c1cnn2c(C(F)(F)F)cc(-c3ccccc3)nc12)N1CCCCC1c1cccnc1 (stereo not drawn) | i | i | i | i | i | . | .
Fc1cccc(Cc2noc(CN3CCN(C4CCc5ccccc5C4)CC3)n2)c1 (stereo not drawn) | i | i | i | -7.7* | i | 92* | 89*
CCOC(=O)c1ccc(Nc2cc(C)nc(-c3ccccc3O)n2)cc1 | i | i | i | -8.3* | i | 90* | 66*
Cc1ccc(C)c(-c2cc(C(=O)Nc3nccs3)c3ccccc3n2)c1 | i | i | i | -7.7* | i | 68* | 0
CC(O)CN(C)CC/C=C1/c2ccccc2CSc2ccccc21 (stereo not drawn) | i | i | i | -7.9* | i | 73* | 84*
Cc1cccc(-c2cc(C(=O)Nc3cccnc3)c3ccccc3n2)c1 | i | i | i | -9.5* | i | 56* | 0
COC(=O)Cn1cc(C(=O)C(C)(C)C)c2ccccc21 | i | i | i | i | i | . | .
CC(C)NS(=O)(=O)c1ccc(CCC(=O)N2CCc3ccccc3C2)cc1 | i | i | i | -7.5* | i | 0 | 0
COc1cccc(CNC(=O)CCC2CCCN(c3cc(C)nc(N4CCCC4)n3)C2)c1 (stereo not drawn) | i | i | i | -12* | i | 92* | 94*
CCOC(=O)c1ccc(N2C(=O)c3n[nH]c(C)c3C2c2ccco2)cc1 (stereo not drawn) | i | i | i | i | i | . | .
SMILES | MrgX1 allo act | MrgX1 ag | RGS4 inh | RGS4 act | MrgX1 antag | RGS4 activ val | M3R Ca counter
Cc1nc(N2CCN(c3ccccn3)CC2)c2c(C)c(C(=O)Nc3ccccc3F)sc2n1 | i | i | i | -7.8* | i | 94* | 59*
Cc1nn(C(C)C)c(C)c1CN1CCCC(C(=O)c2cccc(OC(C)C)c2)C1 (stereo not drawn) | i | i | i | -8.4* | i | 70* | 84*
O=C(NCC1CCCO1)c1cc2cc(Cl)ccc2[nH]1 (stereo not drawn) | i | i | i | i | i | . | .
CCOc1ccc(N=c2scc(-c3ccc(OC)cc3)n2CCO)cc1 | i | i | i | i | i | . | .
Cc1ccc(C(=O)NC(N2CCCC2)C(Cl)(Cl)Cl)cc1 (stereo not drawn) | i | i | i | i | i | . | .
COc1ccc(S(=O)(=O)N2CCOC2CNC(=O)C(=O)NCc2ccc(F)cc2)cc1OC (stereo not drawn) | i | i | i | i | i | . | .
CC(C)CCn1c2ccccc2c2cc(CC(N)=O)ccc21 | i | i | i | i | i | . | .
Cc1c(C(=O)N2CCN(c3ccc(F)cc3)CC2)sc2ncnc(N3CCN(c4ccccn4)CC3)c12 | i | i | i | -8.9* | i | 92* | 84*
COc1cc(/C=C2/C(=N)N3N=C(C)SC3=NC2=O)ccc1OS(=O)(=O)c1ccc(C)cc1 | i | i | i | i | i | . | .
O=C(N/N=C/c1cccnc1)c1cc(Br)ccc1O | i | i | i | i | i | . | .
Cc1nc(-c2noc(-c3ccccc3Cl)n2)c(C(F)(F)F)o1 | i | i | i | -8.6* | i | 0 | 0
CSc1ccc(OC2CCN(Cc3ccccc3)CC2)cc1 | i | i | i | -7.9* | i | . | .
Cc1ccc(N(Cc2cc3ccc(C)cc3[nH]c2=O)C(=O)c2cccs2)cc1 | i | i | i | i | i | . | .
CCOC(=O)c1sc(NC(=O)CSc2nnc(-c3ccco3)n2CC)c(C(=O)OCC)c1C | i | i | i | -18* | i | 92* | 91*
